ChEMBL document CHEMBL4411330, “Effects of Systematic Shortening of Noncovalent C8 Side Chain on the Cytotoxicity and NF-κB Inhibitory Capacity of Pyrrolobenzodiazepines (PBDs)” (J Med Chem, 2019)
The source made the active and inactive calls. The calls are words filed in the database; no cut-off is given here.

What was measured:
[1] = Cytotoxicity against human primary CLL cells assessed as cell death after 48 hrs by annexin V/propidium iodide-staining based flow cytometry; type: functional; conditions: read-out: LC50 (the source's name)
Method in brief: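 Primary patient CLL cells were isolated by Histopaque density gradient, phenotyped by flow cytometry and used within 24 h. Culture was RPMI with 10% FBS, 1% glutamate and 1% pen/strep, plus IL-4 5 ng/ml added with compound, at 37 °C, 5% CO2. Cells at 1,000,000 cells/ml were treated from 1 nM upward for 48 h, in triplicate. Annexin V-FITC/PI was read by flow cytometry, and LC50 came from sigmoidal dose-response fits.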

[2] = tested on: JJN-3; assay: Cytotoxicity against human JJN-3 cells assessed as cell death after 48 hrs by annexin V/propidium iodide-staining based flow cytometry; type: functional; conditions: JJN-3, 48 h, read-out: LC50 (the source's name)
Method in brief: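 JJN-3 cells were grown in DMEM with 20% FBS, 1% pen/strep and 1% pyruvate at 37 °C, 5% CO2. They were seeded at 1,000,000 cells/ml and exposed to compound from 1 nM upward for 48 h, in triplicate. Cell death was measured by Annexin V-FITC/propidium iodide flow cytometry, and LC50 was derived from sigmoidal dose-response curves.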

[3] = target: Transcription factor p65 (Homo sapiens) (UniProt Q04206); assay: Inhibition of NF-kappaB in human JJN-3 cells assessed as reduction in p65 DNA binding activity up to 30 nM after 4 hrs by ELISA; type: cell-based
Sequence of Transcription factor p65 (Homo sapiens) (Q04206 whole entry): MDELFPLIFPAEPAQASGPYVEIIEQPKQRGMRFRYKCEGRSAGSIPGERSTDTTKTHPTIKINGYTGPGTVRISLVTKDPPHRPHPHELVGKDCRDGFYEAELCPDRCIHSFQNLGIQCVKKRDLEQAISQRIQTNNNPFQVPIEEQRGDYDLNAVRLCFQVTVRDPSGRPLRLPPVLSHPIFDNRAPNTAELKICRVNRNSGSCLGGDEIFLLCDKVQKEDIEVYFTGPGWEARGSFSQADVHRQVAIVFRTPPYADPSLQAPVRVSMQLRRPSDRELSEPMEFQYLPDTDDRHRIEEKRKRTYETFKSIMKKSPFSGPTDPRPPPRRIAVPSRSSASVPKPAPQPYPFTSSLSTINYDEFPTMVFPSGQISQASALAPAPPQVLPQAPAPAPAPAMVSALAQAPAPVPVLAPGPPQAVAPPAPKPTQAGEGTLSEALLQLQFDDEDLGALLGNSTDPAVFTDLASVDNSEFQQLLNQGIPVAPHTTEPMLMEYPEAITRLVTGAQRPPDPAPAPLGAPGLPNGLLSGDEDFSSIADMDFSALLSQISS

[4] = target: T1, Nuclear factor NF-kappa-B p105 subunit (Homo sapiens) (UniProt P19838); assay: Inhibition of NF-kappaB in human JJN-3 cells assessed as reduction in p50 DNA binding activity up to 30 nM after 4 hrs by ELISA; type: cell-based
T1 sequence (whole entry): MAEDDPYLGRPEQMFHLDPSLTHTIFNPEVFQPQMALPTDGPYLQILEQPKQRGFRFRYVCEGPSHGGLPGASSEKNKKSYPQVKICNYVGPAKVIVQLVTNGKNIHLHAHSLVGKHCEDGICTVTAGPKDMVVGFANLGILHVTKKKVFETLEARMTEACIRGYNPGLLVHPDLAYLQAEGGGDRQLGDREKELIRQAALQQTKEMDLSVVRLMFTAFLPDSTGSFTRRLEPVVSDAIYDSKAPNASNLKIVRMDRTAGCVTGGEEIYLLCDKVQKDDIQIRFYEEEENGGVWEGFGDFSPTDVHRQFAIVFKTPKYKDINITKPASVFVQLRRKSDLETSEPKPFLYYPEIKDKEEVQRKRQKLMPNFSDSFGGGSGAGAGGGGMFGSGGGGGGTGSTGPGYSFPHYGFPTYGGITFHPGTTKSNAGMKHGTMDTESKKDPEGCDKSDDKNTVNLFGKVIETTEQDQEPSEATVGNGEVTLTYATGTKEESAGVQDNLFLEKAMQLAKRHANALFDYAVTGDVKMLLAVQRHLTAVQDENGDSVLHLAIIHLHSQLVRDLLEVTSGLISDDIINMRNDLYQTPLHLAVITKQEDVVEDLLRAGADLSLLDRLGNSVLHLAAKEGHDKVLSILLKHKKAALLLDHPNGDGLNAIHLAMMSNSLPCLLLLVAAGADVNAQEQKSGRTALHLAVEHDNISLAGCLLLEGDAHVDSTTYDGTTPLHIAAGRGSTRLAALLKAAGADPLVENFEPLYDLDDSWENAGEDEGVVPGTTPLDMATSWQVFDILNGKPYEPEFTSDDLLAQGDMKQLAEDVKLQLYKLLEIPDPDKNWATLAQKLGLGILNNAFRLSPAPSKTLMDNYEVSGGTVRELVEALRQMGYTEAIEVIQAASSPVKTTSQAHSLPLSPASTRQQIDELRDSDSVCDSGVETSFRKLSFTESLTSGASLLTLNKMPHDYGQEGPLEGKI

[5] = target: T2, Transcription factor RelB (Homo sapiens) (UniProt Q01201); assay: Inhibition of NF-kappaB in human JJN-3 cells assessed as reduction in RelB DNA binding activity up to 30 nM after 4 hrs by ELISA; type: cell-based
T2 sequence (whole entry): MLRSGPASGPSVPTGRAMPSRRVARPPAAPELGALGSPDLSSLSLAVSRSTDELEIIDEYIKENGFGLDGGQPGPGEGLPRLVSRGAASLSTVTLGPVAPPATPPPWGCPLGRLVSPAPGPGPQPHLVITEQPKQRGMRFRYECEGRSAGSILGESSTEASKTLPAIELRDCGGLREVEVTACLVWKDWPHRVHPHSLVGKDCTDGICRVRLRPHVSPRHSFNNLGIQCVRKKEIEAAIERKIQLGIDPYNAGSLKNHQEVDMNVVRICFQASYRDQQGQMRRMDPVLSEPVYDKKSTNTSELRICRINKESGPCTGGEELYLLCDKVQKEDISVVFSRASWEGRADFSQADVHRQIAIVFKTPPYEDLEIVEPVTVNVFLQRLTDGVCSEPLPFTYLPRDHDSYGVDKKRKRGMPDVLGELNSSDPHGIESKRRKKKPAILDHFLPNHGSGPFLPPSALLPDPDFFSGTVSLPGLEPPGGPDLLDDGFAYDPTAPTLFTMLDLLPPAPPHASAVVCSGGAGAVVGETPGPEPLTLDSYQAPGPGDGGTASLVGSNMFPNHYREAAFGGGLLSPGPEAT

[6] = Therapeutic index, ratio of LC50 for human T cells to LC50 for human primary CLL cells; type: toxicity; conditions: T cells versus primary CLL cells, read-out: TI
[7] = Cytotoxicity against human T cells assessed as cell death after 48 hrs by annexin V/propidium iodide-staining based flow cytometry; conditions: read-out: LC50
Method in brief: (§1)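 Normal peripheral blood B or T cells from three donors were isolated by Histopaque density gradient and phenotyped for CD19/CD3/CD38/CD49d. They were used within 24 h in RPMI with 10% FBS, 1% glutamate and 1% pen/strep at 37 °C, 5% CO2. Cells at 1,000,000 cells/ml were exposed from 1 nM upward for 48 h, in triplicate. FITC-Annexin V/PI staining was read by flow cytometry, and LC50 was taken from the dose-response curves.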

[8] = Therapeutic index, ratio of LC50 for human B cells to LC50 for human primary CLL cells; type: toxicity; conditions: B cells versus primary CLL cells, read-out: TI
[9] = Cytotoxicity against human B cells assessed as cell death after 48 hrs by annexin V/propidium iodide-staining based flow cytometry; conditions: read-out: LC50; method in brief: as §1
[10] = target: T3, Nuclear factor NF-kappa-B p100 subunit (Homo sapiens) (UniProt Q00653); assay: Inhibition of NF-kappaB in human JJN-3 cells assessed as reduction in p52 DNA binding activity up to 30 nM after 4 hrs by ELISA; type: cell-based
T3 sequence (whole entry): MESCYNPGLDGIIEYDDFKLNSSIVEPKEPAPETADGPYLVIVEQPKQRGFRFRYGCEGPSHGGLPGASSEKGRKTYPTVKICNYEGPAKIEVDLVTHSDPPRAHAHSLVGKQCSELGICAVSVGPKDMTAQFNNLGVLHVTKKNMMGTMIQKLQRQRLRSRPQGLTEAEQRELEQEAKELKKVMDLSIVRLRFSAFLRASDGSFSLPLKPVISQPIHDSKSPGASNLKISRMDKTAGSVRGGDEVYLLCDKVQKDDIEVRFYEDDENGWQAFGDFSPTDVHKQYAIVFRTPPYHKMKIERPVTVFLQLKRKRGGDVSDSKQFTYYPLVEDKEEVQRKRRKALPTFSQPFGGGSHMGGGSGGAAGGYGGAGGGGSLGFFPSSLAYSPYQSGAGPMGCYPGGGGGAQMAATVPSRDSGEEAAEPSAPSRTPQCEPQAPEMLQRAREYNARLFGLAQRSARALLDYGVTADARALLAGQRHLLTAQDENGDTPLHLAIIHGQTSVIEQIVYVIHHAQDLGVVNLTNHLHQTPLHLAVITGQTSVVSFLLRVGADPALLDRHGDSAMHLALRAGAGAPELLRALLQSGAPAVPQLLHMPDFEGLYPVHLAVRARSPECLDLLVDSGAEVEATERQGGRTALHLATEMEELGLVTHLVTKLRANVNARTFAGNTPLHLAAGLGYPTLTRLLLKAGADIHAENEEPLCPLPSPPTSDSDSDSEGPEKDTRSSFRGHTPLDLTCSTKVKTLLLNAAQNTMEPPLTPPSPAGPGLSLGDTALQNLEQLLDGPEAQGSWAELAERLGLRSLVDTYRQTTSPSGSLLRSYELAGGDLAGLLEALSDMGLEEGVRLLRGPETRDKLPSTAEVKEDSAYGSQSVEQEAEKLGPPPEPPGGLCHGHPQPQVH

`COc1cc2c(cc1OCCCC(=O)Nc1cccnc1)N=C[C@@H]1CCCN1C2=O` showed a CC50 [1] of 4200 nM and a CC50 [2] of 1600 nM.

In the case of `COc1cc2c(cc1OCCCC(=O)Nc1ccc(O)cc1)N=C[C@@H]1CCCN1C2=O`, the CC50 [1] is reported as 5500 nM, the inhibition [3] is reported as “inactive” and the inhibition [4] is reported as “Active”. The inhibition [5] was “inactive” and the CC50 [2] was 2200 nM.

Compound `COc1cc2c(cc1OCCCC(=O)Nc1ccc3occc3c1)N=C[C@@H]1CCCN1C2=O` has a selectivity ratio [6] of 415, a CC50 at 48 h [7] of 3900 nM and a selectivity ratio [8] of 149. For the same compound, the CC50 at 48 h [9] was 1400 nM, the CC50 [1] was 9.4 nM and the inhibition [3] was “Active”. The inhibition [4] was “Active”, the inhibition [5] was “inactive” and the CC50 [2] was 44 nM.

For `COc1cc2c(cc1OCCCC(=O)Nc1ccc(C)c(C)c1)N=C[C@@H]1CCCN1C2=O`, the CC50 [1] was 8.6 nM and the CC50 [2] was 23.7 nM.

Work on `CNC(=O)CCCOc1cc2c(cc1OC)C(=O)N1CCC[C@H]1C=N2` yielded a CC50 [1] of 16100 nM and a CC50 [2] of 18500 nM.

`COc1ccc(NC(=O)CCCOc2cc3c(cc2OC)C(=O)N2CCC[C@H]2C=N3)cc1` gave a selectivity ratio [6] of 77.5, a CC50 at 48 h [7] of 690 nM and a selectivity ratio [8] of 71.9. For the same compound, the CC50 at 48 h [9] was 640 nM, the CC50 [1] was 8.9 nM and the inhibition [3] was “inactive”. The inhibition [4] was “Active”, the inhibition [5] was “inactive” and the CC50 [2] was 15.3 nM.

`CCNC(=O)CCCOc1cc2c(cc1OC)C(=O)N1CCC[C@H]1C=N2` gave a CC50 [1] of 11700 nM and a CC50 [2] of 28700 nM.

`COc1cc2c(cc1OCCCC(=O)NC1CCCCC1)N=C[C@@H]1CCCN1C2=O` showed a selectivity ratio [6] of 1.74, a CC50 at 48 h [7] of 12400 nM and a selectivity ratio [8] of 0.24. It also gave a CC50 at 48 h [9] of 1700 nM, a CC50 [1] of 7100 nM and a CC50 [2] of 1400 nM.

For `COc1cc2c(cc1OCCCC(=O)Nc1ccc3c(c1)CCC3)N=C[C@@H]1CCCN1C2=O`, the CC50 [1] was 7.7 nM and the CC50 [2] was 30 nM.

`COc1cc2c(cc1OCCCC(=O)Nc1ccncc1)N=C[C@@H]1CCCN1C2=O` showed a CC50 [1] of 4900 nM and a CC50 [2] of 6700 nM.

For `COC(=O)c1cc2cc(NC(=O)CCCOc3cc4c(cc3OC)C(=O)N3CCC[C@H]3C=N4)ccc2o1`, the selectivity ratio [6] was 236, the CC50 at 48 h [7] was 2100 nM and the selectivity ratio [8] was 46.1. For the same compound, the CC50 at 48 h [9] was 410 nM, the CC50 [1] was 8.9 nM and the CC50 [2] was 49 nM.

With `CCCNC(=O)CCCOc1cc2c(cc1OC)C(=O)N1CCC[C@H]1C=N2` the CC50 [1] was 25100 nM and the CC50 [2] was 12700 nM.

With `COC(=O)c1cc(NC(=O)c2cc(NC(=O)CCCOc3cc4c(cc3OC)C(=O)N3CCC[C@H]3C=N4)cn2C)cn1C` the CC50 [1] was 39 nM and the CC50 [2] was 21 nM.

In the case of `COc1cc2c(cc1OCCCC(=O)Nc1cccc(C)c1)N=C[C@@H]1CCCN1C2=O`, the CC50 [1] is reported as 13.6 nM and the CC50 [2] is reported as 20.2 nM.

`CCCOc1ccc(NC(=O)CCCOc2cc3c(cc2OC)C(=O)N2CCC[C@H]2C=N3)cc1` gave a selectivity ratio [6] of 129, a CC50 at 48 h [7] of 1100 nM and a selectivity ratio [8] of 45.9. It also gave a CC50 at 48 h [9] of 390 nM, a CC50 [1] of 8.5 nM and a CC50 [2] of 8.7 nM.

With `COC(=O)c1cc(NC(=O)c2cc3cc(NC(=O)CCCOc4cc5c(cc4OC)C(=O)N4CCC[C@H]4C=N5)ccc3o2)cn1C` the selectivity ratio [6] was 227, the CC50 at 48 h [7] was 1700 nM and the selectivity ratio [8] was 124. For the same compound, the CC50 at 48 h [9] was 930 nM, the CC50 [1] was 7.5 nM and the inhibition [4] was “inactive”. For the same compound, the inhibition [5] was “Active”, the inhibition [10] was “inactive” and the CC50 [2] was 30 nM.

For `COc1cc2c(cc1OCCCC(=O)Nc1ccc(C)cc1)N=C[C@@H]1CCCN1C2=O`, the CC50 [1] was 12.3 nM and the CC50 [2] was 17.5 nM.

Compound `COc1cc2c(cc1OCCCC(=O)Nc1ccc3c(c1)CCO3)N=C[C@@H]1CCCN1C2=O` has a CC50 [1] of 5.1 nM and a CC50 [2] of 14.7 nM.

With `COc1cc2c(cc1OCCCC(=O)Nc1ccccc1)N=C[C@@H]1CCCN1C2=O` the CC50 [1] was 11.6 nM, the inhibition [3] was “inactive” and the inhibition [4] was “Active”. For the same compound, the inhibition [5] was “inactive” and the CC50 [2] was 26.4 nM.

Compound `CCCCNC(=O)CCCOc1cc2c(cc1OC)C(=O)N1CCC[C@H]1C=N2` has a CC50 [1] of 22400 nM and a CC50 [2] of 51600 nM.

With `CCOc1ccc(NC(=O)CCCOc2cc3c(cc2OC)C(=O)N2CCC[C@H]2C=N3)cc1` the selectivity ratio [6] was 517, the CC50 at 48 h [7] was 3000 nM and the selectivity ratio [8] was 129. For the same compound, the CC50 at 48 h [9] was 750 nM, the CC50 [1] was 5.8 nM and the inhibition [3] was “inactive”. The inhibition [4] was “Active”, the inhibition [5] was “inactive” and the inhibition [10] was “inactive”. The CC50 [2] was 15.6 nM.
